From PubChem
In the library only some 4.6% were active in any assay of this set; here they are far more common.
TAAR1 antagonist: antagonists of human TAAR1. CHO RD-HGA16 TAAR1, Fluo-8 calcium fluorescence, antagonist. 360,000 tested, 1.5% active. inhibition, % at 3 µM. Q96RJ0. AID 624466;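 active = inhibition above a per-plate cutoff, the mean inhibition of test compounds on that plate plus 3 SD, cut at about 49% in these data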;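 note: 0% = DMSO plus EC80 beta-PEA response and 100% = DMSO alone without agonist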
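Test system: RD-HGA16 CHO cells with stable hTAAR1 and Gα16 / Probe or stimulus: EC80 β-phenethylamine stimulus / Times: seeding 17-24 h prior, 75-min 37 °C, 30-min RT dye loading / Detection: Fluo-8 calcium-sensitive fluorescence / Read-out basis: % inhibition scaled between DMSO and EC80 PEA controls / Repeats: singlicate, one well per test compound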
CHO parental Ca: counter-screen: ATP calcium response change in parental CHO cells; AID 463079; parental CHO-K1, ATP-induced calcium, Fluo-8 fluorescence; 330,000 tested, 0.63% active; inhibition, % at 5.6 µM;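 active = inhibition above that plate's mean sample inhibition plus 3 SD, cut at about 26% in these data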;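 note: 0% = ATP-challenged DMSO wells and 100% = DMSO wells without ATP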
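Test system: parental CHO cells; detection: calcium-sensitive Fluo-8 fluorescence; evaluation: percent inhibition of calcium signal; also added: ATP as calcium-mobilizing challenge; repeats: one well per compound; control set: ATP-challenged DMSO wells low, unchallenged DMSO wells high; compound: single nominal dose of 5.6 µM per compound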
GPR7 antagonist: blocks human GPR7 receptor signaling. P48145. GPR7-expressing cells, fluorescence antagonist assay. inhibition, % at 4.4 µM. 290,000 tested, 1.1% active. AID 1861; in the data active = inhibition above about 16%, passing the limit was not always enough;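 note: cells stimulated with the agonist NPW; 0% = agonist with vehicle and 100% = vehicle without agonist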
OX1R antag-1: antagonists of human orexin 1 receptor; CHO/OX1R cells, Fluo-8 calcium fluorescence, orexin A; O43613; inhibition, % at 5 µM; 330,000 tested, 0.43% active;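 active = inhibition above its plate's threshold, mean inhibition of all tested compounds on the plate plus 3 SD, cut at about 37% in these data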;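 note: 0% = orexin A challenge wells and 100% = SB-334867-A antagonist wells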
Target sequence (O43613 whole entry, looked up): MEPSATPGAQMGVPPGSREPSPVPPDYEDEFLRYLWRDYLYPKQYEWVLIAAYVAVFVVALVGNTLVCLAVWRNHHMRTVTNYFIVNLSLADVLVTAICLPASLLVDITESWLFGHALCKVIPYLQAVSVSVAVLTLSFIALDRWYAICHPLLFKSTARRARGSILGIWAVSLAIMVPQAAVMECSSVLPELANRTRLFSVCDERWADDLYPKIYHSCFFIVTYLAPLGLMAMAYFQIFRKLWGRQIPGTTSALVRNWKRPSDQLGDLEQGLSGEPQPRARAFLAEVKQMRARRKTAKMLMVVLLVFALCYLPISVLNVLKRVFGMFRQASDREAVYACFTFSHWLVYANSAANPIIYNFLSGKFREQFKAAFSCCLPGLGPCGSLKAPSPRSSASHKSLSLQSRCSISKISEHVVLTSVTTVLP
TAAR1 agonist: human TAAR1 agonism. Q96RJ0. CHO RD-HGA16 TAAR1, Fluo-8 calcium fluorescence; vehicle wells 0%, saturating PEA agonist 100%. activation, % at 3 µM. 360,000 tested, 0.99% active. AID 624467;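 active = activation above the mean activation of all test compounds in the run plus 3 SD, cut at about 38% in these data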
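Repeats: no replicates (n 1) | Material: CHO-derived RD-HGA16 cells with stable Gα16 and human TAAR1 | Technique: Kinetic Fluo-8 calcium fluorescence | Schedule: 17-24 h seeding, 75 min 37 °C dye, 30 min RT | Evaluation: % activation from peak over basal fluorescence ratio, DMSO-to-PEA scaled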
OX1R antag-2: blocks the human orexin 1 receptor; O43613; OX1R-expressing cells, FRET antagonist read-out; inhibition, % at 6.6 µM; 330,000 tested, 1.8% active; in the data active = inhibition mostly above about 38%, no sharp cut-off; inactive = mostly below about 40%;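 note: 0% = agonist challenge alone and 100% = reference antagonist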
GPR7 antag conf: confirmation of human GPR7 antagonists | shares compounds with GPR7 antagonist | GPR7-expressing cells, calcium fluorescence antagonist mode | inhibition, % at 4.4 µM | 2,400 tested, 52% active; in the data active = inhibition above about 24%;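 note: stimulated with the GPR7 agonist NPW; 0% = agonist plus vehicle and 100% = vehicle alone without agonist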
MCHR1 antag: antagonizes human MCHR1, a GPR7 antagonist counter-screen | shares compounds with GPR7 antagonist | MCHR1-expressing cells, fluorescence antagonist assay | inhibition, % at 4.4 µM | 2,400 tested, 62% active | AID 2148; in the data active = inhibition above about 22%;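 note: 0% = vehicle with agonist and 100% = vehicle without agonist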
Numbers without * were called inactive; . = no result shown.

SMILES	TAAR1 antagonist	CHO parental Ca	GPR7 antagonist	OX1R antag-1	TAAR1 agonist	OX1R antag-2	GPR7 antag conf	MCHR1 antag
CCN1CCN(C(=O)c2ccc3c(c2)N(Cc2ccc(C)cc2)CCS3)CC1	-22	-31	.	-19	3	19	.	12
Cc1ccnc(NS(=O)(=O)c2ccc(-n3cccn3)cc2)c1	-1	-11	-13	-8	1	16	.	.
CN1CCN(C2Cc3ccccc3Sc3ccc(Cl)cc32)CC1 (centres undefined)	12	-11	.	-26	27	4	.	.
COc1ccc(CC(=O)O/N=C(\N)c2ccccn2)cc1OC	-8	.	24*	.	6	.	-2	5
Cn1cccc1C(=O)NC(=O)COC(=O)CNC(=O)CNC(=O)c1ccc(Cl)cc1Cl	5	-22	27*	-10	3	16	8	1
CCOC(=O)c1c(C)[nH]c(C)c1S(=O)(=O)NCc1ccc(OCC)cc1	4	-18	-15	-24	0	16	.	.
C=CCNCCCOc1ccc(Cl)cc1C(C)(C)C	-6	-1	25*	-26	21	11	25*	37*
CNC(=S)N/N=C/c1cn(Cc2c(F)cccc2Cl)c2ccccc12	-8	2	30*	-13	3	7	45*	30*
Nc1[nH]c(C(=O)c2ccccc2)c(-c2cccnc2)c1C(=O)c1ccccc1	-2	.	.	.	5	.	.	.
O=C(CNC(=O)c1ccco1)OCc1c(F)cccc1Cl	13	-5	25*	2	24	8	0	7
CC(C)C[C@@H](CN)NC(=O)c1nc[nH]c1C(=O)N[C@@H](C)C(=O)CNC[C@H](C)NC(=O)c1nc[nH]c1C(=O)N[C@@H](Cc1ccccc1)C(=O)O	5	.	.	.	0	.	.	.
Cc1nn(-c2ccc(F)cc2)c(Cl)c1/C=C(\CC(=O)O)c1nc2ccccc2s1	7	-9	31*	-2	10	8	0	-1
COc1ccc(S(=O)(=O)N2CCC(C(=O)NCCc3ccc4c(c3)OCO4)CC2)cc1	1	-10	28*	-7	3	3	10	6
COc1cc(C(=O)N2Cc3cc4ccccc4nc3C2C)cc(OC)c1OC (centres undefined)	1	.	.	.	2	.	.	.
Cc1ccc(CNC(=O)C2CC(c3cccc([N+](=O)[O-])c3)=NO2)cc1 (centres undefined)	10	-10	32*	2	3	14	19	34*
Cc1cc(O)c(NC(=O)c2cccc([N+](=O)[O-])c2)cc1C	0	24	-6	1	0	11	.	.
CCOC(=O)[C@]12CCCC=C1N(Cc1ccccc1)C(=O)[C@H](CC(=O)NCC13CC4CC(CC(C4)C1)C3)C2	-31	.	.	.	2	.	.	.
O=C(NC1CCCCC1)C(c1cccs1)N(Cc1cccs1)C(=O)c1ccco1 (centres undefined)	16	-19	25*	-4	5	39	22	27*
CC(OC(=O)c1oc2ccccc2c1COc1ccccc1)C(N)=O (centres undefined)	-10	-9	-2	-18	15	18	.	.
CC(C)CNC(=O)c1cc2nc3c(c(C(F)(F)F)n2n1)CCc1ccccc1-3	4	-9	22*	-19	11	12	-3	11
Cc1ccc(CNc2nc(-c3cccnc3)nc3ccccc23)cc1	28	-26	-16	-6	4	21	.	.
CC(C)c1c(C(=O)N/N=C/c2ccc3c(c2)OCO3)nnn1-c1nonc1N	-3	-10	8	-18	2	5	.	.
S=C(NC1CCCCC1)N1CCc2[nH]c3ccccc3c2C1	5	-15	-16	-28	1	1	.	.
CCCCNCCCOc1cccc(Cl)c1Cl	-13	-9	35*	-13	38*	16	14	11
COC(=O)[C@]12C[C@H](CC(=O)NCCCN3CCCC3=O)C(=O)N(Cc3ccccc3)C1=C[C@H](C(C)(C)C)O[C@@H]2C	-11	.	.	.	2	.	.	.
SMILES	TAAR1 antagonist	CHO parental Ca	GPR7 antagonist	OX1R antag-1	TAAR1 agonist	OX1R antag-2	GPR7 antag conf	MCHR1 antag
COC(=O)c1cccc(Nc2cc(C)n(-c3cccc(C(=O)OC)c3)c(=O)c2)c1	-14	.	.	.	-1	.	.	.
Clc1ccc(OCCOCCN2CCc3ccccc3C2)c(Cl)c1	-27	-12	30*	-16	36	13	17	30*
O=C(Nc1cccc(Cl)c1)Nc1nnc([C@H]2C[C@H](O)[C@@H](CO)O2)s1	-15	.	.	.	29	.	.	.
COc1ccccc1N1C(=O)c2cccc3c(C(=O)O)ccc(c23)C1=O	13	-2	-2	0	0	38*	.	.
Cc1ccc2c(c1)[C@@H]1CN(C)CC[C@@H]1N2S(=O)(=O)c1ccc([N+](=O)[O-])cc1	9	9	29*	-15	14	44*	-10	18
CCN(CC)CCSc1nc2ccccc2c(=S)n1-c1ccccc1	-10	-18	40*	-15	19	8	40*	39*
O=C(Nc1cc(S(=O)(=O)Nc2ccccc2Cl)ccc1O)c1cc2c(s1)CCCC2	-8	-7	-14	0	4	51	.	.
CCC(C(=O)Nc1cccc(C(F)(F)F)c1)c1ccccc1 (centres undefined)	17	-4	28*	-3	1	43	8	47*
CCC(=O)c1ccc(OCC(O)Cn2c(C)nc3ccccc32)cc1 (centres undefined)	25	15	28*	3	13	32	24	57*
O=C(N1CCCCCC1)N1CCN(S(=O)(=O)c2cccc([N+](=O)[O-])c2)CC1	-4	-12	16	-19	2	52*	.	.
CCc1nc2ccc(C(=O)NCCOc3ccc(OC)cc3)cn2c1N(C)Cc1ccc(OC)cc1	43	.	.	.	0	.	.	.
Cc1noc(/C=C/N(C)C)c1S(=O)(=O)N1CCCC(C(=O)N2CCCCC2)C1 (centres undefined)	-25	-11	27*	-32	-1	6	-5	4
COC(=O)[C@H](Cc1ccccc1)NC(=O)/C=C/[C@H]1O[C@@H](n2ccc(=O)[nH]c2=O)[C@H](O)[C@@H]1O	-5	.	.	.	1	.	.	.
COc1cccc(CN2CCC(N(CCc3ccccc3)Cc3ccccc3)CC2)c1OC	5	-19	23*	-33	4	5	35*	40*
OC(CNC1Cc2ccccc2C1)COc1ccc(F)cc1 (centres undefined)	-4	-16	22*	-20	9	1	5	-4
Nc1nonc1-n1nnc(C(=O)N/N=C/c2cccnc2)c1CSc1ccccc1	29	-9	0	10	13	28	.	.
